Data taken from publication PMC3590845 (Bioorganic & medicinal chemistry, 2012).

How the values were obtained:
[1] = GSH-activated NO release by chemiluminescence; assay type: physicochemical; settings: 4 mM GSH; for NO yield (mol)/mol of compound mean (SE): pH 7.4 phosphate buffer, 37 °C; for NO release on reaction with GSH (in words): chemiluminescence assay
Method in brief: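 Pre-warmed (37 °C) pH 7.4 phosphate buffer with 4 mM GSH was sparged with inert gas until the detector response was steady. Test compound was then injected to start the reaction, and NO release was followed over time. The integrated release curve gave mol NO released per mol compound.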

[2] = system: H1703 cells; assay: In vitro metabolism in cells followed by LC/MS; assay type: in vitro ADME, human; settings: compound 12 at 5 μM for 5, 30 and 60 min
Method in brief: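 H1703 cells were plated in flasks, incubated overnight at 37 °C, then exposed to test compound. At each time point, cells were scraped into 10 mM HCl and lysed by freeze–thaw, then 5-sulfosalicylic acid was added. After spinning at 8000×g for 10 min, supernatants were run on C18 LC/MS (APCI positive ions, water/acetonitrile/0.1% formic acid gradient). Parent and arylated-GSH ions were tracked as extracted ion chromatograms.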

[3] = system: H1703 cells xenografted in athymic mice; assay: H1703 xenograft in athymic mice; assay type: in vivo; settings: 20 μmol/kg ip, five times a week for four weeks
Method in brief: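 H1703 cells (5 × 10^6) were injected s.c. into one flank of 7-week-old female athymic NCr-nu/nu mice. Dosing started once tumors reached 2 × 2 × 2 mm3, typically after four weeks. Test compound was given as Pluronic P123 micelles, and controls received vehicle (2.25% Pluronic P123 in PBS) ip. Body weights were recorded three times weekly.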

[4] = system: H1703 cells; assay: Western blot of stress signaling and apoptosis; assay type: cell-based, human; settings: 1 μM
Method in brief: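 After treatment of H1703 cells, lysates were immunoblotted for caspase 3, caspase 7, PARP, phospho-SAPK/JNK, phospho-c-jun and ATF3. PARP was scored as the full-length band versus the 89-kDa cleaved fragment.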

Row | Structure (SMILES) | NO yield (mol)/mol of compound mean (SE) [1] | NO release on reaction with GSH (in words) [1] | Decomposition / metabolic turnover in cells [2] | Body weights [3] | ATF3 level [4] | Apoptosis (cleavage of PARP and caspases 3 and 7) [4] | SAPK/JNK stress signaling pathway ([4]; phosphorylation of SAPK/JNK and c-jun after 4 h)
1 | CCOC(=O)N1CCN(/[N+]([O-])=N/Oc2ccc([N+](=O)[O-])cc2[N+](=O)[O-])CC1 [JS-K, reference compound] | 1.96 (0.03) mol/mol of compound | – | near complete metabolic turnover of JS-K in as few as ten minutes | – | – | – | –
2 | CCOC(=O)N1CCCN(/[N+]([O-])=N/Oc2ccc([N+](=O)[O-])cc2[N+](=O)[O-])CC1 [Compound 2, reference compound] | 2.00 (0.04) mol/mol of compound | – | – | – | – | – | –
3 | CCOC(=O)N1CCN(/[N+]([O-])=N/Oc2ccc([N+](=O)[O-])cc2C#N)CC1 [Compound 12] | 2.04 (0.01) mol/mol of compound | essentially quantitative amounts of NO | over 1 h | did not affect body weights | upregulated | activated within 4 h | activated

Now from value to molecule, other results behind:

Row | NO yield (mol)/mol of compound mean (SE) [1] | NO release on reaction with GSH (in words) [1] | Structure (SMILES) | Decomposition / metabolic turnover in cells [2] | Body weights [3] | ATF3 level [4] | Apoptosis (cleavage of PARP and caspases 3 and 7) [4] | SAPK/JNK stress signaling pathway ([4]; phosphorylation of SAPK/JNK and c-jun after 4 h)
4 | 2.01 (0.03) mol/mol of compound | essentially quantitative amounts of NO | CCOC(=O)N1CCCN(/[N+]([O-])=N/Oc2ccc([N+](=O)[O-])cc2C#N)CC1 [Compound 15] | – | – | – | – | –
5 | 1.96 (0.04) mol/mol of compound | essentially quantitative amounts of NO | CCOC(=O)N1CCCN(/[N+]([O-])=N/Oc2ccc(C#N)cc2[N+](=O)[O-])CC1 [Compound 16] | – | – | – | – | –
6 | 2.02 (0.06) mol/mol of compound | essentially quantitative amounts of NO | CCOC(=O)N1CCN(/[N+]([O-])=N/Oc2ccc(C#N)cc2[N+](=O)[O-])CC1 [Compound 13] | – | – | – | – | –
